Data as given in ChEMBL document CHEMBL3739314, “Discovery of Nanomolar Dengue and West Nile Virus Protease Inhibitors Containing a 4-Benzyloxyphenylglycine Residue” (J Med Chem, 2015).
Calls of active or inactive are those of the source. The calls are words filed in the database; no cut-off is given here.

Assays:
[1] = Inhibition of Dengue virus serotype-2 NS2B-NS3 protease using 2-Abz-Nle-Lys-Arg-Arg-Ser-(3-NO2)-Tyr-NH2 as substrate preincubated with protein for 15 mins followed by substrate addition measured for 15 mins by FRET assay; design: species or system dengue virus type 2
How it was run: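 DENV-2 NS2B-NS3 linked construct at 30 nM (15 nM in some cases), same pH 9 Tris buffer, 15 min preincubation and FRET read-out. Eight inhibitor concentrations spanned 0–1, 0–2, 0–6 or 0–50 μM, with substrate at 50 μM. IC50 was fitted from triplicates.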

[2] = molecular target: Trypsin (Homo sapiens) (UniProt P07477+P07478+P35030); assay: Inhibition of trypsin (unknown origin) using Boc-Val-Pro-Arg-AMC as substrate at 25 uM preincubated with protein for 15 mins followed by substrate addition by continuous fluorimetric assay relative to control
[3] = molecular target: Prothrombin (Homo sapiens) (UniProt P00734); assay: Inhibition of thrombin (unknown origin) using Boc-Val-Pro-Arg-AMC as substrate at 25 uM preincubated with protein for 15 mins followed by substrate addition measured for 10 mins by continuous fluorimetric assay relative to control
[4] = tested on: West Nile virus; assay: Inhibition of West Nile virus NS2B-NS3 protease using 2-Abz-Gly-Leu-Lys-Arg-Gly-Gly-[…]-Tyr-NH2 as substrate at 50 uM preincubated with protein for 15 mins followed by substrate addition measured for 15 mins by FRET assay
How it was run: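 Linked WNV NS2B-NS3 protease (150 nM) was preincubated 15 min with inhibitor (50 μM final) in 50 mM Tris-HCl pH 9, 10% ethylene glycol, 0.0016% Brij 58. […] Percent inhibition was taken from the slope relative to the no-inhibitor control, in triplicate.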

[5] = Retention time of compound by RP-HPLC analysis; assay type: physicochemical
[6] = Cytotoxicity against human HuH7 cells infected with Dengue virus serotype-2 assessed as cell viability after 48 hrs by Cell-Titer-Glo luminescent viability assay; assay type: cell-based, Huh-7
How it was run: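 Huh-7 cells (10^4/well) were seeded in DMEM + 10% FBS overnight, then infected with WT DENV-2 (MOI 1) in the presence of compound, triplicate per concentration. After 48 h at 37 °C, medium was replaced with fresh DMEM and viability was read by CellTiter-Glo luminescence. CC50 was determined.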

[7] = tested on: dengue virus type 2; assay: Antiviral activity against Dengue virus serotype-2 infected in African green monkey Vero cells after 7 days by virus yield reduction assay; assay type: functional, organism-based
[8] = Inhibition of West Nile virus NS2B-NS3 protease using 2-Abz-Gly-Leu-Lys-Arg-Gly-Gly-[…]-Tyr-NH2 as substrate preincubated with protein for 15 mins followed by substrate addition measured for 15 mins by FRET assay
How it was run: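 WNV NS2B-NS3 linked construct at 75 nM (40 nM in one case) in pH 9 Tris buffer, preincubated 15 min with eight inhibitor concentrations (ranges 0–1 up to 0–50 μM). Substrate was 50 μM, with FRET readout over 15 min. IC50 was fitted from triplicates.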

| Compound | IC50 [1] [nM] | inhibition [2] | inhibition [3] | inhibition [4] [%] | Retention_time [5] [min] | EC50 [7] [nM] | IC50 [8] [nM] | CC50 at 48 h [6] [nM] | Ki [1] [nM] | Ki [8] [nM] |
| --- | --- | --- | --- | --- | --- | --- | --- | --- | --- | --- |
| N=C(N)NCCC[C@H](NC(=O)c1cc2ccsc2s1)C(=O)N[C@@H](CCCCN)C(=O)N[C@@H](C(N)=O)c1ccc(OCc2ccc(C(F)(F)F)cc2)cc1 | 203 | inactive | inactive | 94.2 | 3.39 | 10500 |  | 48500 |  |  |
| N=C(N)NCCC[C@H](NC(=O)c1cc2ccccc2s1)C(=O)N[C@@H](CCCCN)C(=O)N[C@@H](C(N)=O)c1ccc(OCc2ccccc2)cc1 | 451 |  | < 30% | 97.1 | 3.13 | 20400 |  | > 100000 |  |  |
| N=C(N)NCCC[C@H](NC(=O)c1cc2sccc2s1)C(=O)N[C@@H](CCCCN)C(=O)N[C@@H](C(N)=O)c1ccc(OCc2ccccc2C(F)(F)F)cc1 | 197 | inactive | inactive | 97.5 |  |  |  |  |  |  |
| N=C(N)NCCC[C@H](NC(=O)c1cc2ccccc2s1)C(=O)N[C@@H](CCCCN)C(=O)N[C@@H](C(N)=O)c1ccc(OCc2ccccc2C(F)(F)F)cc1 | 243 | inactive | inactive | 93.1 |  |  |  |  |  |  |
| N=C(N)NCCC[C@H](NC(=O)c1cc2ccccc2s1)C(=O)N[C@@H](CCCCN)C(=O)N[C@@H](C(N)=O)c1ccc(OCc2c(Cl)cccc2Cl)cc1 | 183 | inactive | inactive | 95.9 |  |  |  |  |  |  |
| N=C(N)NCCC[C@H](NC(=O)c1ccc(Cl)s1)C(=O)N[C@@H](CCCCN)C(=O)N[C@@H](C(N)=O)c1ccc(OCc2ccccc2)cc1 | 177 |  | < 30% | 98.4 |  |  | 457 |  |  |  |
| N=C(N)NCCC[C@H](NC(=O)c1ccsc1)C(=O)N[C@@H](CCCCN)C(=O)N[C@@H](C(N)=O)c1ccc(OCc2ccccc2)cc1 | 179 |  | < 30% | 98.2 |  |  | 490 |  |  |  |
| N=C(N)NCCC[C@H](NC(=O)c1cc(-c2ccccc2)cs1)C(=O)N[C@@H](CCCCN)C(=O)N[C@@H](C(N)=O)c1ccc(OCc2ccccc2)cc1 | 304 |  | < 30% | 98.6 |  |  | 398 |  |  |  |
| N=C(N)NCCC[C@H](NC(=O)c1cc2ccccc2s1)C(=O)N[C@@H](CCCCN)C(=O)N[C@@H](C(N)=O)c1ccc(OCc2ccc(C(F)(F)F)cc2)cc1 | 199 | inactive | inactive | 98.7 | 3.47 | 7060 | 604 | 56800 |  |  |
| N=C(N)NCCC[C@H](NC(=O)C1CC1)C(=O)N[C@@H](CCCCN)C(=O)N[C@@H](C(N)=O)c1ccc(OCc2ccccc2)cc1 | 805 |  | < 30% | 100 |  |  | 1660 |  |  |  |
| N=C(N)NCCC[C@H](NC(=O)/C=C/c1ccccc1)C(=O)N[C@@H](CCCCN)C(=O)N[C@@H](C(N)=O)c1ccc(OCc2ccccc2)cc1 | 323 |  | < 30% | 99.7 |  |  | 561 |  |  |  |
| N=C(N)NCCC[C@H](NC(=O)/C=C/c1ccc(Cl)cc1)C(=O)N[C@@H](CCCCN)C(=O)N[C@@H](C(N)=O)c1ccc(OCc2ccccc2)cc1 | 721 |  | < 30% | 99.4 |  |  | 368 |  |  |  |
| N=C(N)NCCC[C@H](NC(=O)c1ccccc1)C(=O)N[C@@H](CCCCN)C(=O)N[C@@H](C(N)=O)c1ccc(OCc2ccc(F)cc2)cc1 | 196 |  | < 30% | 100 |  |  | 349 |  |  |  |
| N=C(N)NCCC[C@H](NC(=O)C1CCC1)C(=O)N[C@@H](CCCCN)C(=O)N[C@@H](C(N)=O)c1ccc(OCc2ccccc2)cc1 | 631 |  | < 30% | 98 |  |  | 434 |  |  |  |

Further lines, with some results ahead:

| IC50 [1] [nM] | inhibition [2] | inhibition [3] | inhibition [4] [%] | Retention_time [5] [min] | EC50 [7] [nM] | IC50 [8] [nM] | Compound | CC50 at 48 h [6] [nM] | Ki [1] [nM] | Ki [8] [nM] |
| --- | --- | --- | --- | --- | --- | --- | --- | --- | --- | --- |
| 120 | inactive | inactive | 99.3 |  |  | 821 | N=C(N)NCCC[C@H](NC(=O)c1sccc1Cl)C(=O)N[C@@H](CCCCN)C(=O)N[C@@H](C(N)=O)c1ccc(OCc2ccc(Cl)cc2)cc1 |  |  |  |
| 121 | inactive | inactive | 85.2 |  |  |  | CC(C)(C)c1ccc(COc2ccc([C@@H](NC(=O)[C@H](CCCCN)NC(=O)[C@H](CCCNC(=N)N)NC(=O)c3sccc3Cl)C(N)=O)cc2)cc1 |  |  |  |
| 148 | 59% | inactive | 99.4 |  |  | 487 | N=C(N)NCCC[C@H](NC(=O)c1cccs1)C(=O)N[C@@H](CCCCN)C(=O)N[C@@H](C(N)=O)c1ccc(OCC(=O)c2ccc(Br)cc2)cc1 |  |  |  |
| 47 | inactive | inactive | 100 |  |  | 273 | COc1cccc(COc2ccc([C@@H](NC(=O)[C@H](CCCCN)NC(=O)[C@H](CCCNC(=N)N)NC(=O)c3nccs3)C(N)=O)cc2)c1 |  |  |  |
| 71 | inactive | inactive | 99.2 |  |  | 150 | N=C(N)NCCC[C@H](NC(=O)c1cccs1)C(=O)N[C@@H](CCCCN)C(=O)N[C@@H](C(N)=O)c1ccc(OCc2ccc(Br)cc2)cc1 |  |  |  |
| 157 | inactive | inactive | 94.1 |  |  | 15900 | CC(C)(C)c1ccc(COc2ccc([C@@H](NC(=O)[C@H](CCCCN)NC(=O)[C@H](CCCNC(=N)N)NC(=O)c3cc4sccc4s3)C(N)=O)cc2)cc1 |  |  |  |
| 170 | inactive | inactive | 93.8 |  |  |  | N=C(N)NCCC[C@H](NC(=O)c1cc2sccc2s1)C(=O)N[C@@H](CCCCN)C(=O)N[C@@H](C(N)=O)c1ccc(OCc2ccc(Cl)cc2)cc1 |  |  |  |
| 158 | inactive | inactive | 99.2 | 3.28 | 5330 | 785 | N=C(N)NCCC[C@H](NC(=O)c1cc2sccc2s1)C(=O)N[C@@H](CCCCN)C(=O)N[C@@H](C(N)=O)c1ccc(OCc2c(Cl)cccc2Cl)cc1 | 34300 |  |  |
| 129 | inactive | inactive | 98 |  |  | 221 | N=C(N)NCCC[C@H](NC(=O)c1cc(-c2ccccc2)cs1)C(=O)N[C@@H](CCCCN)C(=O)N[C@@H](C(N)=O)c1ccc(OCc2c(Cl)cccc2Cl)cc1 |  |  |  |
| 111 | inactive | inactive | 99.6 |  |  | 371 | N=C(N)NCCC[C@H](NC(=O)c1ccc(Cl)s1)C(=O)N[C@@H](CCCCN)C(=O)N[C@@H](C(N)=O)c1ccc(OCc2ccc(Cl)cc2)cc1 |  |  |  |
| 50 | inactive | inactive | 99.1 |  |  | 166 | N=C(N)NCCC[C@H](NC(=O)c1nccs1)C(=O)N[C@@H](CCCCN)C(=O)N[C@@H](C(N)=O)c1ccc(OCc2c(Cl)cccc2Cl)cc1 |  |  |  |
| 99 |  | < 30% | 98.8 |  |  | 158 | N=C(N)NCCC[C@H](NC(=O)c1nccs1)C(=O)N[C@@H](CCCCN)C(=O)N[C@@H](C(N)=O)c1ccc(OCc2ccccc2)cc1 |  |  |  |
| 173 |  | < 30% | 100 |  |  | 348 | N=C(N)NCCC[C@H](NC(=O)c1cscn1)C(=O)N[C@@H](CCCCN)C(=O)N[C@@H](C(N)=O)c1ccc(OCc2ccccc2)cc1 |  |  |  |
| 28 | inactive | inactive | 101 | 3.15 | 7060 | 117 | N=C(N)NCCC[C@H](NC(=O)c1cccs1)C(=O)N[C@@H](CCCCN)C(=O)N[C@@H](C(N)=O)c1ccc(OCc2ccc(C(F)(F)F)cc2)cc1 | > 100000 | 19 | 93 |
| 61 | inactive | inactive | 101 |  |  | 216 | N=C(N)NCCC[C@H](NC(=O)c1cccs1)C(=O)N[C@@H](CCCCN)C(=O)N[C@@H](C(N)=O)c1ccc(OCc2ccc(F)cc2)cc1 |  |  |  |
